The values that follow come from ChEMBL document CHEMBL1128448, “Synthesis and antifungal activity of new azole derivatives containing an N-acylmorpholine ring” (1995).

Converted amounts (≈) assume the structure as drawn.

Holding throughout (assay type): functional
One experiment relates to Aspergillus flavus. In words: In vivo Evaluation of minimum inhibitory concentration against Aspergillus flavus 19. The note with it: in the assay text read “In vitro” for “In vivo”. An outline of the steps:
(§1)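 Stocks are 800 μg/mL in 50% ethanol. Each plate gets 10 μL of inoculum at 10^5 cfu/mL. Incubation at 25 °C, 48 h for yeasts and 120 h for dermatophytes and molds. Organisms are ATCC strains or clinical isolates.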

Experiment [1] has as its system Candida albicans. In words: […] Evaluation of minimum inhibitory concentration against Candida albicans 406. Summed up:
as §1

In experiment [2] the test system is Candida albicans. Briefly: […] Evaluation of minimum inhibitory concentration against Candida albicans 60. An outline of the steps:
as §1

Experiment [3] concerns Candida albicans. Briefly: In vitro Evaluation of minimum inhibitory concentration against Candida albicans 76. An outline of the steps:
as §1

Experiment [4] deals with Meyerozyma guilliermondii. In words: In vitro Evaluation of minimum inhibitory concentration against Candida guilliermondii 26. An outline of the steps:
as §1

The next experiment has as its system Candida parapsilosis. Briefly: In vitro evaluation of minimum inhibitory concentration against Candida parapsilosis 61. Summed up:
as §1

For the next experiment, the system named is Candida tropicalis. Briefly: In vitro evaluation of minimum inhibitory concentration against Candida tropicalis 2.11. An outline of the steps: as §1
The test system of experiment [5] is Mus sp. Briefly: In vivo evaluation of % survival rate after peroral administration on 3rd day at dose 2.5 mg/kg. The note with it: Mus sp., po.
Experiment [6] relates to Mus sp. Briefly: In vivo evaluation of % survival rate after peroral administration on 5th day at dose 1 mg/kg. The note with it: route oral, 1 mg/kg.
The test system of experiment [7] is Mus sp. Briefly: In vivo evaluation of % survival rate after peroral administration on 5th day at dose 2.5 mg/kg. The following applies: Mus sp., po.
Experiment [8] relates to Mus sp. In words: In vivo evaluation of % survival rate after peroral administration on 7th day at dose 1 mg/kg. The following applies: route oral, 1 mg/kg.
Experiment [9] deals with Mus sp. Briefly: In vivo evaluation of % survival rate after peroral administration on 7th day at dose 2.5 mg/kg. The note with it: Mus sp., po.
Experiment [10] deals with Mus sp. Briefly: In vivo evaluation of % survival rate after peroral administration on 9th day at dose 1 mg/kg. The following applies: route oral, 1 mg/kg.
In experiment [11] the test system is Mus sp. In words: In vivo evaluation of % survival rate after peroral administration on 9th day at dose 2.5 mg/kg. The following applies: Mus sp., po.
In the next experiment the test system is Rhodotorula mucilaginosa. In words: In vitro evaluation of minimum inhibitory concentration against Rhodotorula rubra 16. An outline of the steps:
as §1

The next experiment relates to Kluyveromyces marxianus. Briefly: In vitro evaluation of minimum inhibitory concentration against Candida pseudotropicalis 13. An outline of the steps:
as §1

As a reminder, the MIC is the lowest concentration found to suppress growth. A higher MIC goes with a need for much substance. In the case of `C[C@H]1N(C(=O)c2ccc(C(F)(F)F)cc2)CC(=O)O[C@@]1(Cn1cncn1)c1ccc(Cl)cc1Cl` (racemic), the MIC against Aspergillus flavus was > 80 µg/mL; with Candida albicans [1], 5 µg/mL (≈ 9.74 µM); in the experiment on Candida albicans [2], 10 µg/mL (≈ 19.5 µM); against Candida albicans [3], 20 µg/mL (≈ 39 µM); in experiment [4], 80 µg/mL (≈ 156 µM); in the experiment on Candida parapsilosis, 40 µg/mL (≈ 77.9 µM). In addition, the MIC was found to be 80 µg/mL (≈ 156 µM) against Candida tropicalis, 80 µg/mL (≈ 156 µM) against Rhodotorula mucilaginosa and 20 µg/mL (≈ 39 µM) against Kluyveromyces marxianus. For the same molecule, the survival at 2.5 mg/kg with Mus sp. [5], in the experiment with Mus sp. [7], in the experiment on Mus sp. [9] and in the experiment with Mus sp. [11] was 100% in each case. In addition, the values for the Survival with Mus sp. [6], in the experiment on Mus sp. [8] and with Mus sp. [10] were 80%, 55% and 45%, respectively.
